Results gathered from unrelated publications.
Compare with care: the assays were run in different laboratories.
Mode: inhibitor
HDAC6: Protein deacetylase HDAC6 (HDAC6, Homo sapiens, UniProt Q9UBN7)
ACSL4: Long-chain-fatty-acid--CoA ligase 4 (ACSL4, Homo sapiens, UniProt O60488)
CDK7 with cyclin H: Cyclin-dependent kinase 7, with cyclin H (CDK7, Homo sapiens, UniProt P50613)
SLCO2B1: Solute carrier organic anion transporter family member 2B1 (SLCO2B1, Homo sapiens, UniProt O94956)

O=C(NO)c1ccc(CN2CCN(c3cccc4cc(S(=O)(=O)c5cccc(F)c5)cnc34)CC2)c(F)c1 — IC50 (HDAC6; enzyme activity, fluorescence): 0.54 µM
CN(CCOc1ccc(CC2SC(=O)NC2=O)cc1)c1ccccn1 (stereo not shown) — IC50 (ACSL4; enzyme activity): 1.1 µM
N=C(N)NCCCC(=O)O — IC50 (Alkaline phosphatase, tissue-nonspecific isozyme (Rattus norvegicus, UniProt P08289); enzyme activity in cells, absorbance): 15200 µM
CN(CCCCCCNC(=O)COc1ccc(C2CCC(=O)NC2=O)cc1)Cc1cn(Cc2ccc(C(=O)NO)cc2)c2ccccc12 (stereo not shown) — IC50 (HDAC6; enzyme activity, fluorescence): 0.031 µM
Cc1c(C)c2c(c(C)c1O)CCC(C)(COc1ccc(CC3SC(=O)NC3=O)cc1)O2 (stereo not shown) — IC50 (ACSL4; enzyme activity): 26.3 µM
CN(C)C(=O)c1cc2cnc(Nc3ccc(-c4cccc5c(=O)cc(N6CCOCC6)oc45)cc3)nc2n1C1CCCC1 — IC50 (CDK7 with cyclin H; enzyme activity): > 10 µM
Cc1cc(O)c(-c2ccc([C@@H](C)CN(C)C)cc2)c2c1[nH]c(=O)c1sccc12 — IC50 (CDK7 with cyclin H; enzyme activity): > 1 µM
CN(CCCCCCNC(=O)CNc1cccc2c1C(=O)N(C1CCC(=O)NC1=O)C2=O)Cc1cn(Cc2ccc(C(=O)NO)cc2)c2ccccc12 (stereo not shown) — IC50 (HDAC6; enzyme activity, fluorescence): 0.026 µM
COC(=O)/C=C/c1ccc(OCCN(C)C(=O)c2ccccc2)cc1 — IC50 (ACSL4; enzyme activity): 0.38 µM
COc1ccc(N(Cc2csc(-c3ccc(C)cc3)n2)C(=O)CCCCCC(=O)NO)cc1 — IC50 (HDAC6; enzyme activity): 0.0025 µM
CNS(=O)(=O)c1ccc(Nc2ncc(C(F)(F)F)c(N3CCC[C@](C)(O)C3)n2)c(C)c1 — IC50 (CDK7 with cyclin H; enzyme activity, radiometric): 1.61 µM
O=C(NO)c1ccc(Cn2cnc3c(Nc4ccc(Br)cc4F)ncnc32)cc1 — IC50 (HDAC6; enzyme activity, fluorescence): 0.00913 µM
O=C(/C=C/c1ccc(O)c(O)c1)O[C@H]1[C@H](O)[C@@H](O)[C@H](OCCc2ccc(O)c(O)c2)O[C@@H]1CO — IC50 (3-hydroxy-3-methylglutaryl-coenzyme A reductase (HMGCR, Homo sapiens, UniProt P04035); enzyme activity, absorbance): 73.5 µM
COc1ccc(N(Cc2nc(-c3ccc(F)cc3)cs2)C(=O)CCCCCC(=O)NO)cc1 — IC50 (HDAC6; enzyme activity): 0.0035 µM
CCc1oc2cc(F)ccc2c1C(=O)c1cc(Br)c(O)c(Br)c1 — IC50 (SLCO2B1; transporter uptake, radiometric): 0.749 µM
CNS(=O)(=O)c1ccc(Nc2ncc(C(F)(F)F)c([C@H]3CC[C@@](C)(O)CC3)n2)c(C)c1 — IC50 (CDK7 with cyclin H; enzyme activity, radiometric): 7.26 µM
O=C(NO)c1ccc(Cn2cnc3c(Nc4cccc([N+](=O)[O-])c4)ncnc32)cc1 — IC50 (HDAC6; enzyme activity, fluorescence): < 0.002 µM
CCc1ccc(C(=O)COc2ccc(CC3SC(=O)NC3=O)cc2)nc1 (stereo not shown) — IC50 (ACSL4; enzyme activity): 6 µM
N=C(N)c1ccc(OCCCCCOc2ccc(C(=N)N)cc2)cc1 — IC50 (Prothrombin (F2, Homo sapiens, UniProt P00734); enzyme activity, absorbance): > 100 µM
CN1C(=O)SC(Cc2ccc(OCCN(C)c3ccccn3)cc2)C1=O (stereo not shown) — IC50 (ACSL4; enzyme activity): 4.5 µM
CNS(=O)(=O)c1ccc(Nc2ncc(C(F)(F)F)c(N3CCC(C)(O)CC3)n2)c(C)c1 — IC50 (CDK7 with cyclin H; enzyme activity, radiometric): 1.97 µM
COC(=O)CCc1ccc(OCCN(C)c2ccccc2)cc1 — IC50 (ACSL4; enzyme activity): 8.5 µM
O=C1CCC(c2ccc(OCC(=O)OCCCCc3cn(CCCCCCN4CCc5c(c6ccccc6n5Cc5ccc(C(=O)NO)cc5)C4)nn3)cc2)C(=O)N1 (stereo not shown) — IC50 (HDAC6; enzyme activity, fluorescence): 0.049 µM
CCc1oc2cc(F)c(F)cc2c1C(=O)c1cc(Br)c(O)c(Br)c1 — IC50 (SLCO2B1; transporter uptake, radiometric): 0.135 µM
CN(CCOc1ccccc1)c1ccccn1 — IC50 (ACSL4; enzyme activity): > 50 µM
